Assay [1] in a line: Inhibition of Trypanosoma brucei LeuRS preincubated for 20 mins prior to reaction initiation by aminoacylation assay. The method, boiled down:
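Enzyme, compound, tRNA and 0.003 mCi/mL [¹⁴C]-leucine were incubated 20 min at 37 °C, then 4 mM ATP was added to start the reaction. Precipitated [¹⁴C]-Leu-tRNA^Leu on dried filter paper was measured by scintillation counting.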

Assay [2] in a line: Inhibition of Staphylococcus aureus LeuRS.
A short description of assay [3]: Inhibition of human LeuRS.
Assay [4] is described as follows: Inhibition of Escherichia coli LeuRS.

Molecules are shown by their SMILES.

The compound `CCc1ccc(C2C(C(=O)c3ccc(OC)cc3)=C(O)C(=O)N2CCCNC(=O)CC(C)C)cc1` (stereo unspecified) showed an IC50 in assay [1] greater than 1000 µM.
In the case of `COc1ccc(C(=O)C2=C(O)C(=O)N(CCc3c[nH]c4ccccc34)C2c2ccc(C(C)(C)C)cc2)cc1` (stereo unspecified), in assay [1], the IC50 worked out at 94.5 µM. This counts as double-digit micromolar.
Consider `CCc1ccc(C2C(C(=O)c3ccc(OC)cc3)=C(O)C(=O)N2c2ccc(CNC(=O)OC(C)(C)C)cc2)cc1` (stereo unspecified), for which the IC50 in assay [1] was 102 µM. The IC50 values of the last two compounds are within 1.5-fold of each other.
Still for that read-out and setting: the figure for `CC(C)Cc1ccc(C2C(C(=O)c3ccc(F)cc3F)=C(O)C(=O)N2CCc2c[nH]c3ccccc23)cc1` (stereo unspecified) is 175 µM; for `O=C(C1=C(O)C(=O)N(CCc2c[nH]c3ccccc23)C1c1ccccc1)c1ccc(F)cc1` (stereo unspecified) it is greater than 1000 µM; for `CCc1ccc(C2C(C(=O)c3ccc(OC)cc3)=C(O)C(=O)N2CCCn2ccnc2)cc1` (stereo unspecified) it is 716 µM.
Take `COc1ccc(C(=O)C2=C(O)C(=O)N(CCc3c[nH]c4ccccc34)C2c2ccccc2)cc1` (stereo unspecified): half-maximal inhibition in assay [1] (IC50) required 260 µM.
Regarding `CC[C@H](C)[C@H](N)C(=O)NS(=O)(=O)OC[C@H]1O[C@@H](c2nc(-c3ccccc3)ns2)[C@H](O)[C@@H]1O`, the IC50 was greater than 20 µM in assay [2], 200 µM in assay [3] and 1 µM in assay [4].
In assay [1], `CCc1ccc(C2C(C(=O)c3cccc4ccccc34)=C(O)C(=O)N2CCc2c[nH]c3ccccc23)cc1` (stereo unspecified) gave an IC50 of 80 µM.
In assay [1], `O=C(C1=C(O)C(=O)N(CCc2c[nH]c3ccccc23)C1c1ccc(Cl)cc1)c1ccc(F)cc1` (stereo unspecified) came in with an IC50 greater than 1000 µM.
Regarding `O=C(C1=C(O)C(=O)N(CCc2c[nH]c3ccccc23)C1c1cccc(F)c1)c1ccccc1` (stereo unspecified), the IC50 in assay [1] was greater than 1000 µM.
For `CCc1ccc(C2C(C(=O)c3ccc(OC)cc3)=C(O)C(=O)N2Cc2ccc3c(c2)OCO3)cc1` (stereo unspecified), it took 174 µM to reach half-maximal inhibition in assay [1] (IC50).
On to `COc1ccc(C(=O)C2=C(O)C(=O)N(CCc3c[nH]c4ccccc34)C2c2ccc(Cl)cc2)cc1` (stereo unspecified), for which the IC50 in assay [1] is 86.9 µM.
Still for that read-out and setting: the figure for `CCc1ccc(C2C(C(=O)c3ccc(OC)cc3)=C(O)C(=O)N2c2ccc(CN)cc2)cc1` (stereo unspecified) is greater than 1000 µM.
In the case of `CC[C@H](C)[C@H](N)C(=O)NS(=O)(=O)OCc1oc(-c2nc(-c3ccccc3)cs2)c(O)c1O`, the IC50 in assay [3] was found to be 0.6 µM; in assay [4] it was 0.0016 µM.
For the compound `CCc1ccc(C2C(C(=O)c3ccc(OC)cc3)=C(O)C(=O)N2Cc2ccc(C(=O)O)cc2)cc1` (stereo unspecified), the IC50 in assay [1] was determined as 656 µM.
Same read-out and setting: in the case of `O=C(C1=C(O)C(=O)N(CCc2c[nH]c3ccccc23)C1c1cccc(O)c1)c1ccc(Cl)cc1` (stereo unspecified) it was 588 µM; in that of `COc1ccc(C(=O)C2=C(O)C(=O)N(CCc3c[nH]c4ccccc34)C2c2cccc(F)c2)cc1` (stereo unspecified), 170 µM.
In assay [1], `COc1ccc(C(=O)C2=C(O)C(=O)N(CCc3c[nH]c4ccccc34)C2c2ccc(C(F)(F)F)cc2)cc1` (stereo unspecified) returned an IC50 of 68.1 µM.
Consider `CCCCCC1C(C(=O)c2ccc(OC)cc2)=C(O)C(=O)N1CCc1c[nH]c2ccccc12` (stereo unspecified), for which the IC50 in assay [1] is 111 µM.
For the compound `CC(C)C[C@H](N)C(=O)NS(=O)(=O)OC[C@H]1O[C@@H](c2nc(CCc3ccccc3)ns2)[C@H](O)[C@@H]1O`, the figures for the IC50 in assay [2], in assay [3] and in assay [4] were 0.09 µM, 0.73 µM and less than 0.002 µM, respectively.
`CCc1ccc(C2C(C(=O)c3ccc(OC)cc3)=C(O)C(=O)N2CCCNC(=O)OC(C)(C)C)cc1` (stereo unspecified) gave an IC50 in assay [1] of 269 µM.
`COc1ccc(C(=O)C2=C(O)C(=O)N(CCc3c[nH]c4ccccc34)C2c2ccc(-c3ccccc3)cc2)cc1` (stereo unspecified) gave an IC50 in assay [1] of 43.1 µM.
As to `CC(C)C[C@H](N)C(=O)NS(=O)(=O)OC[C@H]1O[C@@H](c2nc(-c3ccc(Oc4ccccc4)cc3)ns2)[C@H](O)[C@@H]1O`, the results for the IC50 in assay [2], in assay [3] and in assay [4] were 0.054 µM, 0.6 µM and 0.0016 µM, respectively.
For the compound `COc1ccc(C(=O)C2=C(O)C(=O)N(CCc3c[nH]c4ccccc34)C2c2ccc(C)cc2)cc1` (stereo unspecified), the IC50 in assay [1] is 117 µM.
In assay [1], `COc1ccc(C(=O)C2=C(O)C(=O)N(CCc3c[nH]c4ccccc34)C2c2ccccc2F)cc1` (stereo unspecified) had an IC50 of 269 µM.
Still for that read-out and setting: in the case of `COc1ccc(C(=O)C2=C(O)C(=O)N(CCc3c[nH]c4ccccc34)C2c2ccc(F)cc2Br)cc1` (stereo unspecified) it was 110 µM.
For the compound `CC(C)C[C@H](N)C(=O)NS(=O)(=O)OC[C@H]1O[C@@H](c2nc(CCc3cccc(Oc4ccccc4)c3)ns2)[C@H](O)[C@@H]1O`, the IC50 in assay [2] stood at 0.1 µM; in assay [3] it was 1.15 µM; in assay [4], 0.006 µM.
In the case of `COc1ccc(C(=O)C2=C(O)C(=O)N(CCc3c[nH]c4ccccc34)C2c2ccccc2Cl)cc1` (stereo unspecified), inhibition in assay [1] was half-maximal at 125 µM (IC50).
Consider `CCc1ccc(C2C(C(=O)c3ccc(OC)cc3)=C(O)C(=O)N2CCc2c[nH]c3ccccc23)cc1` (stereo unspecified), for which the IC50 in assay [1] is 71.4 µM.
In assay [1], `CCCCc1ccc(C2C(C(=O)c3ccc(OC)cc3)=C(O)C(=O)N2CCc2c[nH]c3ccccc23)cc1` (stereo unspecified) returned an IC50 of 43.9 µM. Compared with the last compound, the IC50 is about 1.6-fold lower.
In turn, `CC(C)Cc1ccc(C2C(C(=O)c3ccc(Cl)cc3)=C(O)C(=O)N2CCc2c[nH]c3ccccc23)cc1` (stereo unspecified) had an IC50 in assay [1] of 41 µM.
Compound `COc1ccc(C(=O)C2=C(O)C(=O)N(CCc3c[nH]c4ccccc34)C2c2ccc(C(C)C)cc2)cc1` (stereo unspecified) displayed an IC50 in assay [1] of 90.5 µM.
The compound `COc1ccc(C(=O)C2=C(O)C(=O)N(CCc3c[nH]c4ccccc34)C2c2ccc(CC(C)C)cc2)cc1` (stereo unspecified) came in with an IC50 in assay [1] of 31.9 µM.
Still for that read-out and setting: the figure for `COc1ccccc1C1C(C(=O)c2ccc(Cl)cc2)=C(O)C(=O)N1CCc1c[nH]c2ccccc12` (stereo unspecified) is 107 µM; for `CCc1ccc(C2C(C(=O)c3ccc(OC)cc3)=C(O)C(=O)N2CCCN)cc1` (stereo unspecified) it is greater than 1000 µM.
Regarding `CC[C@H](C)[C@H](N)C(=O)NS(=O)(=O)CC(=O)O[C@H]1CC[C@H]2C(C(N)=O)=CN(C)C[C@@H]12`, half-maximal inhibition in assay [2] (IC50) required 0.42 µM.
For `COc1ccc(C(=O)C2=C(O)C(=O)N(CCc3c[nH]c4ccccc34)C2c2ccccc2OC)cc1` (stereo unspecified), the IC50 in assay [1] amounted to 190 µM.
In turn, `COc1ccc(C(=O)C2=C(O)C(=O)N(CCc3c[nH]c4ccccc34)C2c2ccc(F)cc2)cc1` (stereo unspecified) showed a concentration for half-maximal inhibition (IC50) in assay [1] of 64.7 µM. This IC50 lies about 2.9-fold lower than the previous one.
As for `COc1ccc(C(=O)C2=C(O)C(=O)N(CCc3c[nH]c4ccccc34)C2c2ccc3ccccc3c2)cc1` (stereo unspecified), the IC50 in assay [1] came out at 85.5 µM.
For the compound `CC[C@H](C)[C@H](N)C(=O)NS(=O)(=O)CC(=O)N[C@]1(C(=O)OC)[C@@H]2CN(C)C=C(C(N)=O)[C@@H]2C[C@@H]1O`, the IC50 in assay [2] worked out at 186 µM.
`COc1ccc(C(=O)C2=C(O)C(=O)N(CCc3c[nH]c4ccccc34)C2c2ccc(OC)cc2)cc1` (stereo unspecified): half-maximal inhibition in assay [1] (IC50) was put at 334 µM.

The term IC50 denotes the midpoint of a concentration-inhibition curve. Lower therefore signals greater potency.

The record behind these values is ChEMBL document CHEMBL1938385, “Identification of Trypanosoma brucei leucyl-tRNA synthetase inhibitors by pharmacophore- and docking-based virtual screening and synthesis” (Bioorg Med Chem, 2012).
